The text below walks through data of PubChem BioAssay AID602169 (The Scripps Research Institute Molecular Screening Center, 2012).

Activity calls are given as the source filed them.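 How the source made its calls: active means luciferase reporter signal inhibited by 20% or more; inactive means inhibition below 20%.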

The experiment has as its system BG1Luc4E2 ER-luciferase reporter inhibition, 24 h. The experiment in a line: inhibitors of ER-driven luciferase reporter, late-stage follow-up, counter-screen for AHR activator project, BG1Luc4E2 ovarian carcinoma cells, luminescence (AID 602169). Conditions: at 10 µM; hits give high values. The gist of the method: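 Times: 5-day estrogen depletion, then 24 h compound exposure at 37 °C. Assay system: BG1Luc4E2 ovarian carcinoma ERE-luciferase reporter cells. Replicates: triplicates. Compound dosing: single dose of 10 µM per compound. Detection: luciferase luminescence after lysis. Buffer or medium: phenol red-free DMEM, charcoal-stripped serum.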
(A reporter such as luciferase makes a cellular process visible.)
With `Cn1c(C(=O)N2CCC(C(N)=O)CC2)cc2cc(Cl)ccc21`, the inhibition was 4% (inactive). Take `CCCC(=O)Nc1nn(C)c2nc3cc(C)ccc3cc12`: the inhibition was 0% (inactive).

In the case of `COc1ccccc1NC(=O)Nc1cccnc1`, the inhibition was 3% (inactive). Next, `CCC(=O)Nc1cc(OC)c(NC(=O)c2ccccc2)cc1OC`: 1% (inactive); `COc1ccccc1C(=O)Nc1ccc(N2CCCCC2)cc1`: 47%; `CCOc1ccc(NC(=O)c2cc3ccccc3cc2OC)cc1`: 5.3% (inactive). For the compound `O=C(Nc1cccc(Cl)c1)c1cccnn1`, the inhibition was 2% (inactive). `Cc1cc(Nc2ccc(Br)cc2)n2nc(C)nc2n1`: the inhibition was 0% (inactive). Next, `Cc1nnc(N2C(=O)c3cccc4c([N+](=O)[O-])ccc(c34)C2=O)s1`: 0% (inactive). On to `O=C1c2ccccc2-c2nc3ccccc3nc21`, for which the inhibition was 34%. As for `COc1ccccc1NC(=O)c1ccc2c(c1)nnn2C`, the inhibition is 0% (inactive). `O=C(Nc1ccon1)c1cnc2sccn2c1=O`: the inhibition was 34%. Turning to `COc1cc2ccccc2cc1C(=O)Nc1ccc(C)cc1`, the inhibition was 40%.

Regarding `Cc1nc(N)nc(Nc2ccc(Cl)cc2)c1Br`, the inhibition is 7% (inactive). As to `COc1ccccc1NC(=O)c1ccc(C(=O)Nc2ccccc2OC)nc1`, the inhibition is 0% (inactive). As to `Cc1csc(SCC(=O)Nc2ccc(Cl)cn2)n1`, the inhibition was 0% (inactive).

As for `COc1ccc(NC(=O)c2cccc3c(Br)cccc23)cc1`, the inhibition was 31%. With `Cc1ccccc1-c1nc(-c2cccnc2)no1`, the inhibition was 22%. Consider `Cc1c(-c2ccn[nH]2)cc(NC(=O)c2ccc(Cl)cc2)c(=O)n1N`, for which the inhibition was 1% (inactive).

For `COC(=O)c1ccccc1NC(=O)Cn1ccnc1`, the inhibition was 3% (inactive). `COc1ccc(Cl)cc1C(=O)Nc1ccc(N(C)C(C)=O)cc1`: the inhibition was 2% (inactive). `CN(C)c1nc(N)nc(-c2nc3ccccc3s2)n1`: the inhibition was 44%. In the case of `COc1ccc(C(=O)Nc2cc(OC)c(NC(=O)c3ccco3)cc2OC)cc1`, the inhibition is 0% (inactive).

For `Cn1c(N)c(C(=O)Nc2ccccc2F)sc1=S`, the inhibition is 5% (inactive).

For the compound `CCOC(=O)Cc1cc(-c2ccc(O)cc2)nc2ccc3ccccc3c12`, the inhibition was 28%. Regarding `O=C(CN1CCOCC1)Nc1nc2ccc([N+](=O)[O-])cc2s1`, the inhibition was 11% (inactive).

Take `CCOc1ccc(-c2cc(C)n3nc(C(N)=O)cc3n2)cc1`: the inhibition is 0% (inactive).

As to `Cc1ccc(-c2cc(-c3cccs3)[nH]n2)c(O)c1`, the inhibition was 20%. As for `CC(=O)c1ccc(NC(=O)c2cc(Cl)nc3ccccc23)cc1`, the figure is 2% (inactive); as for `Cc1ccc(Nc2ncccc2C(N)=O)cc1`, 24%; as for `CCOc1ccccc1NC(=O)c1ccc2nccnc2c1`, 8% (inactive). Turning to `COc1cc2c(cc1NC(=O)Nc1ccc(C)cc1)oc1ccccc12`, the inhibition was 5% (inactive). Next, `CN1CCN(CCCNC(=O)c2cc3c(-c4ccc(Cl)cc4)nn(C)c3s2)CC1`: 0% (inactive).

As usually defined, the inhibition is the relative decrease from the control value, in per cent.
